# Screens: PubChem BioAssay, several laboratories
# Hits are enriched below; roughly 4.1% of the tested compounds scored in any of these assays.
# KCNK3 block – human KCNK3 channel inhibition, primary screen; O14649; CHO-KCNK3 thallium flux, FluxOR fluorescence; stronger effect = lower value; B-score at 10 µM; 340,000 compounds, 0.84% hits; AID 602410;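 active means B-score under library mean minus 4 SD, starting fluorescence ratio at most library mean plus 5 SD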;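 further: more negative B-score means stronger inhibition of thallium flux through KCNK3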
# KCNQ1 act – potentiates or activates the human KCNQ1 potassium channel; CHO-K1 KCNQ1, thallium flux FluxOR fluorescence; stronger effect = higher value; B-score at 10 µM; 310,000 compounds, 0.35% hits; AID 2648;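 active means fluorescence ratio B-score, a plate-corrected score, at least three library SD, with initial intensity B-score within 5 SD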
#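 assay system = KCNQ1-transfected CHO-K1 cells | medium = assay buffer with matched DMSO | probe or stimulus = depolarizing K+/Tl+ stimulus, K2SO4 and Tl2SO4 each 12.5 mM in 5x stock | dosing = single dose | incubation = dye 90 min, compound 20 min, room temperature | detection = kinetic FluxOR fluorescence, 10 s baseline plus 110 s post-stimulus | evaluation = ratio B score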
# hERG rescue – hERG (human) protection from proarrhythmic block; Q12809; activation (rescue from dofetilide block), less the hit threshold, % at 10 µM; AID 1511; 310,000 compounds, 0.51% hits; CHO-hERG, FluxOR thallium flux, dofetilide IC70 present;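 active means activation above the mean of controls blocked by dofetilide plus 5 SD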;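 further: thallium influx through hERG after potassium depolarization seen as dye fluorescence rise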
# Target sequence (Q12809 whole entry, looked up): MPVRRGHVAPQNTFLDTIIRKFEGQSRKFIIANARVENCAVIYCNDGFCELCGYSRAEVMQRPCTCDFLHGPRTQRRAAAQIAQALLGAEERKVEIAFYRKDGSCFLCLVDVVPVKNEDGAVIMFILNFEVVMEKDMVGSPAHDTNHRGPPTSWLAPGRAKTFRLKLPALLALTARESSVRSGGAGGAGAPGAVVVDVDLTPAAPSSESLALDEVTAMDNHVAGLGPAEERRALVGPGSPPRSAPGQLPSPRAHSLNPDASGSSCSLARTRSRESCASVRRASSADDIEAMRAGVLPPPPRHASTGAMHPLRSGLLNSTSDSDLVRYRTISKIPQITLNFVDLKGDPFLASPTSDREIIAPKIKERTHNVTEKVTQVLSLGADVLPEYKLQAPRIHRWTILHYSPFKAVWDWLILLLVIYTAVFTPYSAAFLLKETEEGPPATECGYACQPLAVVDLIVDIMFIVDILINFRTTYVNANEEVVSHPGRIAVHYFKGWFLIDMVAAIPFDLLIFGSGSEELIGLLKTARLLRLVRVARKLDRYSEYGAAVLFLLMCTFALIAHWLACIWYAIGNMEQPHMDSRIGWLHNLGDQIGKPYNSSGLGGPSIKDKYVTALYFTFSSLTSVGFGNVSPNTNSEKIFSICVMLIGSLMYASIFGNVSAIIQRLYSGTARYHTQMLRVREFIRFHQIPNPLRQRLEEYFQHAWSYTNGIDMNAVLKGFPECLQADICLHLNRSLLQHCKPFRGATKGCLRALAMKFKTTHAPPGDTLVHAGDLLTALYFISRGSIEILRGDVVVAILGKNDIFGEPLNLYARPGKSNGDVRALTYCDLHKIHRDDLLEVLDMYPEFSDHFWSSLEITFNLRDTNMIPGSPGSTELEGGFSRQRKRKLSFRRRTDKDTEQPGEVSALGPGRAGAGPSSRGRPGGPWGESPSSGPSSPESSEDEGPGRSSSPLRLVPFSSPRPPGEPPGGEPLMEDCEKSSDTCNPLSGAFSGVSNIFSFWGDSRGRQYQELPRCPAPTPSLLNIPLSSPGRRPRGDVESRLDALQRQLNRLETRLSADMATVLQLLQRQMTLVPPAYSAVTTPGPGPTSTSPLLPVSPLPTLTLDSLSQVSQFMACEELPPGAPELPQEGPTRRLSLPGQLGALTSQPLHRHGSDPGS
# KCC2 mod – modulates chloride dependent transport by human KCC2; Q9H2X9; 190,000 compounds, 2.2% hits; B-score of Tl+ flux slope (higher = more flux/activation; lower = inhibition) at 10 µM; KCC2 cells, thallium flux FluoZin-2 fluorescence; AID 1456;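 active means thallium flux slope and its plate-corrected score both differing from the plate sample mean at a set confidence after two filtering rounds, in either direction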;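 further: slope of fluorescence scaled to starting intensity during 10 to 20 s after thallium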
# KCNQ1 inh – human KCNQ1 channel inhibition; P51787; CHO-K1 KCNQ1, FluxOR thallium flux fluorescence; stronger effect = higher value; B-score at 10 µM; 310,000 compounds, 1.3% hits;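 active means compounds whose thallium flux B-score, printed positive for inhibition, exceeds three library SD while starting fluorescence stays within three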;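 further: channel opened by potassium depolarization with thallium stimulus after 20 min compound exposure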
# KCNK9 inh – blocks the human KCNK9 two-pore domain potassium channel; Q9NPC2; HEK293 KCNK9, FluxOR thallium flux fluorescence; stronger effect = lower value; B-score at 10 µM; 310,000 compounds, 1.2% hits; AID 488922;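 active means ratio B-score over 3 SD below the library mean, with starting fluorescence within 5 SD of its mean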;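 further: negative B-score means less thallium flux so channel inhibition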
# KCC2 secondary – KCC2 (human) modulation, secondary assay. HEK293-KCC2, thallium flux, FluoZin2 fluorescence; stronger effect = higher value. normalised thallium flux (F/F0 slope) at 10 µM. 3,700 compounds, 15% hits. shares compounds with KCC2 mod;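 active means thallium flux slope above the same plate's solvent-only control mean plus 3 SD; inconclusive means the two replicate wells disagree; inactive means no significant difference from solvent-only control wells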
# KCC2 bumet counter – thallium flux despite bumetanide block in KCC2 cells, secondary assay 3 | shares compounds with KCC2 mod | HEK293-KCC2 + bumetanide/ouabain, thallium flux FluoZin2; stronger effect = higher value | normalized thallium flux at 10 µM | 3,700 compounds, 49% hits;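 active means thallium entry rate above the same plate's blocked-transporter control wells by more than 3 SD; inconclusive means the two repeat wells disagree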;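 further: raw slope of fluorescence over initial fluorescence between 10 and 20 s after thallium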
# KCC2 sec2 – confirmation of human KCC2 transport modulators. shares compounds with KCC2 mod. HEK293-KCC2, thallium flux FluoZin2 fluorescence; actives lie on both sides; F/F0 rise rate, 10–20 s post-thallium. normalized thallium flux at 10 µM. 3,700 compounds, 23% hits. AID 1715;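 active means thallium flux slope more than 3 SD above or below the plate's solvent-only control mean, mostly below; inconclusive means the two repeat wells disagreed; inactive means no significant shift from solvent-only controls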;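 further: raw slope with 0.1% DMSO as baseline and bumetanide as block control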
# HEK293 Tl flux – acts in parental HEK cells, KCC2 counter-screen | shares compounds with KCC2 mod | HEK293 parental cells, thallium flux FluoZin2, ouabain; baseline-ratio fluorescence slope, 10–20 s after thallium | thallium flux rate (normalised fluorescence) at 10 µM | 3,700 compounds, 46% hits;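 active means thallium flux rate significantly above the same plate's solvent-only control wells, beyond their mean plus 3 SD; inconclusive means the two replicate wells gave conflicting results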
# KCC2 ouabain – modulates human KCC2 on retest with ouabain | HEK293-KCC2, thallium flux FluoZin2 fluorescence; bidirectional: low = inhibitor, high = activator | shares compounds with KCC2 mod | raw Tl+ flux slope (below DMSO = inhibition, above = activation) at 10 µM | 3,700 compounds, 48% hits | AID 1717;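 active means thallium flux slope beyond 3 SD from same-plate DMSO control mean in most replicates, usually higher, sometimes lower; inconclusive means repeat tests gave conflicting results; inactive means no significant difference from controls in most replicates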;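 further: slope of initial-normalized fluorescence between seconds 10 and 20 after thallium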
# HEK counter2 – counter-screen for KCC2 modulators: effect in parental HEK293 cells | shares compounds with KCC2 mod | thallium flux FluoZin-2 fluorescence slope | thallium flux slope at 10 µM | 3,700 compounds, 33% hits | AID 1718;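 active means thallium flux slope above the same plate's solvent-control mean plus 3 SD in both duplicate wells; inconclusive means duplicate wells that disagreed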;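 further: run without ouabain in cells lacking the KCC2 cotransporter; slope of fluorescence scaled to its starting value between 10 and 20 s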
# The depositor's hits bear a star; i = inactive; u = inconclusive; x = no result given.
SMILES,KCNK3 block,KCNQ1 act,hERG rescue,KCC2 mod,KCNQ1 inh,KCNK9 inh,KCC2 secondary,KCC2 bumet counter,KCC2 sec2,HEK293 Tl flux,KCC2 ouabain,HEK counter2
COC(=O)c1ccc2c(=O)n(CCCCCC(=O)NCCNC(C)=O)c(=O)[nH]c2c1,i,i,-4,5.4*,i,i,0.0084,0.0069,0.034,0.0079,0.022,0.011
CCOC(=O)C1=CC[C@H]2c3c(c4ccccc4n3C)C(=O)C1N2Cc1ccccc1,i,x,x,x,x,x,x,x,x,x,x,x
N=C1S/C(=C\c2ccco2)C(=O)N1c1nccs1,i,9*,-4,19*,i,i,0.028*,0.075*,u,0.028*,0.049*,0.015*
CCOc1ccc(CNC(=O)CCc2cn(Cc3ccccc3)c3ccccc23)cc1,i,i,-11,-0.29,i,i,x,x,x,x,x,x
O=C(CN(C(=O)c1csnn1)c1cccc(C(F)(F)F)c1)NC1CCCC1,i,i,-8,x,i,i,x,x,x,x,x,x
CCOC(=O)c1c(N)sn(-c2ccccc2)c1=S,i,i,-4,0.49,i,i,x,x,x,x,x,x
CCn1cc(C(=O)NCC(OC)OC)c(=O)c2cc(S(=O)(=O)N3CCCC3)ccc21,i,i,-3,x,i,i,x,x,x,x,x,x
Fc1ccccc1/C=N/n1cc(-c2ccccc2)[nH]c1=S,i,i,-8,75*,i,i,0.026*,0.12*,0.035,0.053*,0.067*,0.017*
COc1ccc(-c2nc3ccccc3c(=O)n2CC(C)C)cc1,i,i,-7,x,i,i,x,x,x,x,x,x
S=c1[nH]nc(-c2ccco2)n1/N=C/C(Cl)=C/c1ccccc1,i,i,-2,34*,i,i,0.016*,0.14*,0.038,0.029*,0.067*,0.015*
CCOc1ccc(OCC)c(NS(=O)(=O)c2cccc3nsnc23)c1,i,i,-14,18*,i,i,0.013*,0.073*,0.035,0.027*,0.035*,0.013*
Cc1ccc(C(=O)Nc2ccc(S(=O)(=O)NC3=NCCCCC3)cc2)cc1S(=O)(=O)N1CCOCC1,i,x,x,x,x,x,x,x,x,x,x,x
CS(=O)(=O)c1ccc(Cl)c(NC(=O)CSc2nnc(C3CC3)n2C2CC2)c1,i,x,x,x,x,x,x,x,x,x,x,x
Cn1c(NC(=O)c2ccccc2)cc(=O)n(C)c1=O,i,i,-9,1,i,i,x,x,x,x,x,x
CCOC(CN=c1nc(N(C)C)ss1)OCC,i,x,x,x,x,x,x,x,x,x,x,x
COc1ccccc1NC(=O)c1ccccc1-c1nc(-c2ccccc2OC)no1,i,i,-24,4*,i,i,0.0081,0.0052,0.032,0.0035,0.019,0.011
